Measurements as given in PMC8286339 (ACS chemical biology, 2021).
NAH = SAM mimic in which the sulfonium ion is replaced by a nitrogen atom; C3 = 3-carbon linker to the N-terminal alpha-amine

Columns and labels:
NTMT1 [1] = target: T1, NTMT1 (Homo sapiens, UniProt Q9BV86); details: read-out: Ki, app; previously developed NTMT1 bisubstrate inhibitors; cited from earlier work
T1 sequence (Q9BV86 1-223): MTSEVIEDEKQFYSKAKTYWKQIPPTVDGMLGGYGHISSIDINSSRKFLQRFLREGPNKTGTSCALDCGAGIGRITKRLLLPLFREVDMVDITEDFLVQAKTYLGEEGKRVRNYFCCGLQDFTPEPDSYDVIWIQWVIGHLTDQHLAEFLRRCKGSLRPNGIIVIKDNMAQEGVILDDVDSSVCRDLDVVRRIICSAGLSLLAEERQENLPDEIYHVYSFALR

NTMT1 [2] = target: T1, NTMT1; experiment: Pull-down from HeLa cell lysates with immobilized probe, anti-NTMT1 Western blot; assay type: binding; details: 700 mM NaCl wash
Method in brief: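 Lysate was incubated overnight with probe-loaded streptavidin resin, optionally with competitor (10 mM stock) added first; resin alone served as control. Washes used IP buffer, then 700 mM NaCl. Boiled-bead eluates were run on SDS-PAGE and blotted with anti-NTMT1 (1:1000, 4°C overnight) and HRP secondary, with ECL detection.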

NTMT1 [3] = target: T1, NTMT1; assay type: binding; details: probe immobilized on streptavidin beads
Method in brief: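 Biotinylated probe (100 µM) was loaded overnight onto streptavidin resin in 20 mM Tris, 50 mM KCl, pH 7.5. Purified NTMT1 was bound for 4 h in the same buffer plus 1 mM DTT, then washed until no protein was detected. Elution was stepwise with 500 mM, 1 M, 2 M and 4 M NaCl, moving to the next step once eluate protein approached 0 mg/mL.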

[4] = target: protein N-terminal methyltransferase 1 (NTMT1), purified recombinant (human) (UniProt Q9BV86); experiment: SAHH-coupled fluorescence enzyme inhibition assay
[5] = target: T2, HemK2/KMT9-Trm112 complex (Homo sapiens, UniProt Q9Y5N5); experiment: HemK2-Trm112 methylation inhibition assay; assay type: biochemical; details: read-out: inhibition of activity
T2 sequence (Q9Y5N5 1-214): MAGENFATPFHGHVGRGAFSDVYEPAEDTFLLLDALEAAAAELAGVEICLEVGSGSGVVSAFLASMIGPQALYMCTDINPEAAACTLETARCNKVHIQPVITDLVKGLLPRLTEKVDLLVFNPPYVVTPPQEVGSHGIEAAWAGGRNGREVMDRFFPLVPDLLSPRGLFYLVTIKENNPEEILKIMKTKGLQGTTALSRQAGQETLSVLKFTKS
T2 sequence (Q9UI30 1-125 partner): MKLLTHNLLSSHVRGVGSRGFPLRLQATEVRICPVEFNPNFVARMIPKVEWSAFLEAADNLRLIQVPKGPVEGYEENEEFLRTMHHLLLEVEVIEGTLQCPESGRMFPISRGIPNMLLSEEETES

Compound | Ki [4] | Ki (NTMT1 [1]) | also measured
CC[C@H](C)[C@H](NC(=O)[C@H](CCCNC(=N)N)NC(=O)[C@H](CCCCN)NC(=O)[C@@H]1CCCN1C(=O)CNCCCCN(CC[C@H](N)C(=O)O)C[C@H]1O[C@@H](n2cnc3c(N)ncnc32)[C@H](O)[C@@H]1O)C(=O)N[C@@H](C)C(N)=O [NAH-C4-GPKRIA] | – | 0.13 ± 0.04 nM | –
NAH-C3-GPKK-biotin [Probe 6] | – | – | enrichment of NTMT1 from HeLa cell lysates (NTMT1 [2]): enriched; salt concentration at which NTMT1 was eluted off the probe (NTMT1 [3]): 4 M NaCl
NAH-C3-PPKRIA ({NAH-C3}-PPKRIA-NH2) | – | 39 ± 10 nM | –
Nc1ncnc2c1ncn2[C@@H]1O[C@H](C[C@@H](N)CC[C@H](N)C(=O)O)[C@@H](O)[C@H]1O [sinefungin] | – | – | inhibition at 100 µM [5]: ~50%

The next lines start with results.

Ki [4] | Compound | Ki (NTMT1 [1]) | also measured
41 nM | NAH-C3-GPK (compound 3) (peptide) | – | –
44 nM | NAH-C4-GPK (compound 4) (peptide) | – | –
